Calls of active or inactive are those of the source. The calls are words filed in the database; no cut-off is given here.
Legend:
[1] = test system: H9c2; assay: Effect on protein oxidation in rat H9c2 cells at 10 uM incubated for 24 hrs under serum-free medium by Western blot analysis; assay type: functional, cell-based
[2] = test system: Cardiac muscle cell; assay: Cytoprotective activity against serum deprivation-induced neonatal Wistar rat cardiomyocyte death assessed as suppression of internucleosomal cleavage of genomic DNA at 0.37 uM measured after 3 days by agarose gel electrophoresis; assay type: functional, cell-based; conditions: time 3.0 day
Procedure, shortened: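 Neonatal rat cardiomyocytes held with or without 0.37 μM compound in serum-free medium for 3 days. Genomic DNA then isolated and internucleosomal laddering examined by agarose gel electrophoresis.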

[3] = test system: Cardiac muscle cell; assay: Cytoprotective activity against DOX-induced neonatal Wistar rat cardiomyocyte death assessed as increase in cell viability at 4.6 to 370 nM preincubated for 3 hrs followed by DOX addition and measured after 18 hrs by WST-8 assay; assay type: functional, cell-based; conditions: dose 4.6-370 nM, time 21.0 hrs
Procedure, shortened: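 Neonatal rat cardiomyocytes, isolated by proteinase digestion and preplating, pretreated with samples for 3 hr in serum-free medium, then exposed to 200 nM doxorubicin for 18 hr. Viability by WST-8. Mean ± SD, n = 6.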

[4] = Upregulation of NAD(P)H-menadione oxidoreductase gene expression in serum-deprived neonatal Wistar rat cardiomyocyte at 0.37 uM incubated for 21 hrs by microarray analysis relative to control; assay type: functional, Cardiac muscle cell
Procedure, shortened: (§1)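 Primary neonatal rat cardiomyocytes cultured with or without 0.37 μM compound in serum-free medium for 21 hr. Total RNA profiled on the rat genome U34A GeneChip array (about 7000 known genes).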

[5] = Upregulation of heme oxygenase-1 gene expression in serum-deprived neonatal Wistar rat cardiomyocyte at 0.37 uM incubated for 21 hrs by microarray analysis relative to control; assay type: functional, Cardiac muscle cell
Procedure, shortened: (§2)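 Primary neonatal rat cardiomyocytes, isolated by proteinase digestion with preplating to deplete nonmyocytes, cultured in serum-free medium with or without 0.37 μM compound for 21 hr. Total RNA was recovered and global expression profiled on an Affymetrix GeneChip rat genome U34A array (about 7000 known genes). Change is relative to untreated cells.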

[6] = Upregulation of glutathione S-transferase Ya subunit gene expression in serum-deprived neonatal Wistar rat cardiomyocyte at 0.37 uM incubated for 21 hrs by microarray analysis relative to control; assay type: functional, Cardiac muscle cell; procedure, shortened: as §2
[7] = Upregulation of NAD(P)H: quinone reductase gene expression in serum-deprived neonatal Wistar rat cardiomyocyte at 0.37 uM incubated for 21 hrs by microarray analysis relative to control; assay type: functional, Cardiac muscle cell; procedure, shortened: as §1
[8] = Upregulation of multidrug resistance protein gene expression in serum-deprived neonatal Wistar rat cardiomyocyte at 0.37 uM incubated for 21 hrs by microarray analysis relative to control; assay type: functional, Cardiac muscle cell; procedure, shortened: as §2
[9] = Upregulation of catalase gene expression in serum-deprived neonatal Wistar rat cardiomyocyte at 0.37 uM incubated for 21 hrs by microarray analysis relative to control; assay type: functional, Cardiac muscle cell; procedure, shortened: as §2
[10] = Upregulation of thioredoxin reductase gene expression in serum-deprived neonatal Wistar rat cardiomyocyte at 0.37 uM incubated for 21 hrs by microarray analysis relative to control; assay type: functional, Cardiac muscle cell; procedure, shortened: as §2
[11] = test system: Antioxidant response element; assay: Induction of ARE activity in serum-deprived neonatal Wistar rat cardiomyocytes assessed as increase in GST Ya expression up to 400 nM measured after 24 hrs by Western blot analysis; assay type: cell-based; conditions: Cardiomyocyte
Procedure, shortened: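 Neonatal rat cardiomyocytes exposed to samples or vehicle in M-199 with 1% penicillin-streptomycin, no serum, for 24 hr. GST Ya and HO-1 mRNA measured by real-time qPCR (mean ± SD, n = 3); protein by western blot with β-actin as control.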

[12] = molecular target: Macrophage migration inhibitory factor (Rattus norvegicus) (UniProt P30904); assay: Inhibition of recombinant rat MIF expressed in Escherichia coli BL21 (DE3) assessed as reduction in tautomerase activity at 3.75 to 30 uM using L-dopachrome carboxy-methyl ester as substrate by spectrophotometry; conditions: dose 3.75-30 µM
Sequence of Macrophage migration inhibitory factor (Rattus norvegicus) (P30904 2-115 limits assumed): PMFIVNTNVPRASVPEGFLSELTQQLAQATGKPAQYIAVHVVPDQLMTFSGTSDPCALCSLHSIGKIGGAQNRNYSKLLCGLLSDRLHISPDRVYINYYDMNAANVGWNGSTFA
Procedure, shortened: (§3)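 Purified recombinant rat MIF tautomerase assayed with purified L-dopachrome carboxy-methyl ester as substrate in pH 6.0 buffer; rate taken over the initial 30 s. Mean ± SD, n = 4.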

[13] = molecular target: Macrophage migration inhibitory factor (Rattus norvegicus) (UniProt P30904); assay: Inhibition of recombinant rat MIF expressed in Escherichia coli BL21 (DE3) assessed as reduction in tautomerase activity at 30 uM using L-dopachrome carboxy-methyl ester as substrate by spectrophotometry relative to control; procedure, shortened: as §3
[14] = species on record: Homo sapiens; assay: Binding affinity to BTZO-12 sensor chip immobilized recombinant human N-terminal His-tagged MIF C59S mutant expressed in Escherichia coli BL21 (DE3) by SPR analysis
Procedure, shortened: (§4)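 Sensor chip carrying immobilized BTZO-12; MIF (wild type or point mutants) passed over it and specific binding monitored by surface plasmon resonance.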

[15] = molecular target: T1, Macrophage migration inhibitory factor (Homo sapiens) (UniProt P14174); assay: Binding affinity to BTZO-12 sensor chip immobilized recombinant human C-terminal His-tagged MIF expressed in Escherichia coli BL21 (DE3) by SPR analysis; procedure, shortened: as §4
T1 sequence (whole entry): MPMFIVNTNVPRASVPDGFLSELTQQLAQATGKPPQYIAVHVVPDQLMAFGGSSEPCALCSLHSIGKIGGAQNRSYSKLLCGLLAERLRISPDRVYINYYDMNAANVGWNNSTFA

[16] = molecular target: T2, Macrophage migration inhibitory factor (Homo sapiens, UniProt P14174); assay: Binding affinity to recombinant human C-terminal His-tagged MIF expressed in Escherichia coli BL21 (DE3) at 400 nM incubated for 6 hrs using labelled compound by scintillation proximity assay
T2 sequence (P14174 whole entry): T1 sequence (whole entry)
Procedure, shortened: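 Scintillation proximity assay: 6His-tagged protein (hMIF, rat GST Ya or rat VILIP3) captured on copper His-tag SPA beads with [3H]-BTZO-1; emitted light counted on a microplate scintillation counter. Mean of n = 2.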

[17] = molecular target: T2, Macrophage migration inhibitory factor; assay: Binding affinity to BTZO-12 sensor chip immobilized human MIF expressed in Escherichia coli BL21 (DE3) by SPR analysis; procedure, shortened: as §4
[18] = molecular target: Macrophage migration inhibitory factor (Rattus norvegicus) (UniProt P30904); assay: Induction of MIF-stimulated ARE activity in rat H9c2 cells assessed as increase in GST Ya expression at 3 uM incubated for 24 hrs by RT-qPCR analysis; assay type: cell-based
[19] = Reduction in MIF expression in MIF siRNA transfected rat H9c2 cell culture medium at 3 uM measured after 24 hrs ELISA relative to control; assay type: functional; parameters: scale not given: the % may be the effect or the level left
Procedure, shortened: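 H9c2 cells transfected with 100 nM rat MIF siRNA or negative-control siRNA using Oligofectamine in Opti-MEM, then treated with 3 μM compound for 24 hr. MIF mRNA by real-time qPCR; MIF protein in cell lysate and medium by ELISA. Mean ± SD, n = 3.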

[20] = test system: Antioxidant response element; assay: Induction of ARE-mediated HO-1 mRNA expression in MIF siRNA transfected rat H9c2 cells at 3 uM measured after 24 hrs by RT-qPCR analysis; assay type: cell-based
Procedure, shortened: (§5)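 H9c2 cells transfected with MIF siRNA or control siRNA (100 nM, Oligofectamine), then treated with 3 μM compound with or without 0.8 μM rMIF for 24 hr. GST Ya and HO-1 mRNA by real-time qPCR; mean ± SD, n = 3. MIF effect on drug efficacy tested by Aspin-Welch test.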

[21] = test system: Antioxidant response element; assay: Induction of ARE-mediated HO-1 mRNA expression in MIF siRNA transfected rat H9c2 cells at 3 uM measured after 24 hrs in presence of rat MIF by RT-qPCR analysis; assay type: cell-based; procedure, shortened: as §5
[22] = molecular target: Macrophage migration inhibitory factor (Rattus norvegicus, UniProt P30904); assay: Inhibition of recombinant rat MIF expressed in Escherichia coli BL21 (DE3) assessed as reduction in tautomerase activity using L-dopachrome carboxy-methyl ester as substrate by spectrophotometry; procedure, shortened: as §3
Sequence of Macrophage migration inhibitory factor (Rattus norvegicus, UniProt P30904) (P30904 2-115 limits assumed): as the sequence (P30904 2-115 limits assumed) above

## O=c1nc(-c2ccccn2)sc2ccccc12 [BTZO-1]
[1]
  Activity: inactive
[2]
  Activity: Active
[3]
  Activity: Active
[4]
  fold change (FC): 2.8
[5]
  fold change (FC): 2
[6]
  fold change (FC): 12
[7]
  fold change (FC): 9.4
[8]
  fold change (FC): 2.7
[9]
  fold change (FC): 2.3
[10]
  fold change (FC): 2.8
[11]
  Activity: Active
[12]
  inhibition: Active
[13]
  inhibition: 13%
[14]
  Activity: Active
[15]
  Activity: Active
[16]
  Kd: 68.6 nM
[17]
  Kd: 88 nM
[18]
  Activity: Active
[19]
  Activity: ~75%
[20]
  Activity: inactive
[21]
  Activity: Active
[22]
  IC50: > 30 µM

— ChEMBL document CHEMBL5715946 (Chem Biol, 2010)
